Measured values reported in article PMC7007330 (Molecular microbiology, 2019).
“Also recorded” adds a separate entry of the source. Where two headings read alike, the source gives them in different places.

Key:
ATP translocases = conditions: cited from earlier work
[1] = test system: wild-type C. trachomatis L2; assay: Progeny assay; format: cell-based, Chlamydia trachomatis; conditions: L929 cells; BKA 0.25 μM, HQNO 1 μM; 36 hpi then passaged
Method in brief: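 L929 cells were infected with C. trachomatis L2 wild-type or RsbU* strains, with BKA (0.25 μM) and HQNO (1 μM) added at infection where indicated. At 36 hpi, wells were either fixed and stained with MicroTrack reagent, or water-lysed and passaged onto fresh host monolayers, then fixed and stained 36 h later. IFUs were counted, and fold change was taken as post-passage IFUs relative to first-36 h IFUs.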

[2] = test system: wild-type Chlamydia trachomatis L2; assay: Growth curves with chemical inhibitors; format: cell-based; conditions: L929 cells; HQNO 1 μM, BKA 0.25 μM added at infection; 0-72 hpi
RsbU* mutant = assay: Immunofluorescence microscopy of infected L929 cells, RsbU* mutant; format: cell-based, Chlamydia trachomatis; conditions: 24 and 72 hours
Method in brief: (§1)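 L929 monolayers were grown to confluency on slides and infected with wild-type C. trachomatis L2 or RsbU* mutant. HQNO or BKA was added immediately after infection where indicated. At 24 and 72 hpi, cells were fixed in 100% methanol (10 min, RT), washed with HBSS then PBS, and stained with MicroTrack reagent (1:40 in PBS, 1 h 50 min, RT). Nuclei were stained with DAPI (10 min, RT, dark) and samples mounted in antifade. Imaging was by spinning-disk confocal at 150X, 7 Z-stacks, maximum projection.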

[3] = test system: wild-type C. trachomatis L2; assay: Immunofluorescence microscopy of infected L929 cells, wild-type; format: cell-based, Chlamydia trachomatis
Method in brief: as §1

[4] = test system: RsbU* mutant strain of C. trachomatis L2; assay: Growth curves with chemical inhibitors; format: cell-based, Chlamydia trachomatis; conditions: L929 cells; HQNO 1 μM added at infection
[5] = test system: sodium-dependent NADH dehydrogenase; conditions: low concentrations (1 μM); cited from earlier work
RsbU45–313 K140A/R134A = molecular target: T1, RsbU45–313 K140A/R134A (Chlamydia trachomatis, UniProt A0A0H3MDU0, K140A/R134A); assay: Surface plasmon resonance, K140A/R134A variant; format: binding; conditions: read-out: KD (estimated, steady state affinity), SPR, PBS
T1 sequence (A0A0H3MDU0 45-313 R134A/K140A): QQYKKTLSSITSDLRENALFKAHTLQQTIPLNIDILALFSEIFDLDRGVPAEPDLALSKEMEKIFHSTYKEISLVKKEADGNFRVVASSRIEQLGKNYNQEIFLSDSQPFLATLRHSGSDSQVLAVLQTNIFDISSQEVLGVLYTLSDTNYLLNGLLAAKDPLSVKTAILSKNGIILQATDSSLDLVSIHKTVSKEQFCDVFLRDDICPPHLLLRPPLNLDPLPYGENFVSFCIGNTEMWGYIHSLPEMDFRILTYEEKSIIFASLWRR

RsbU45–313 K140A = molecular target: T2, RsbU45–313 K140A (Chlamydia trachomatis, UniProt A0A0H3MDU0, K140A); assay: Surface plasmon resonance, K140A variant; format: binding; conditions: read-out: KD (estimated, steady state affinity), SPR, PBS
T2 sequence (A0A0H3MDU0 45-313 K140A): T1 sequence (A0A0H3MDU0 45-313 R134A/K140A)

RsbU45–313 [6] = molecular target: T3, RsbU45–313 (Chlamydia trachomatis, UniProt A0A0H3MDU0); assay: Differential scanning fluorimetry; format: binding
RsbU45–313 R134A = molecular target: T4, RsbU45–313 R134A (Chlamydia trachomatis, UniProt A0A0H3MDU0, R134A); assay: Surface plasmon resonance, R134A variant; format: binding; conditions: read-out: KD (estimated, steady state affinity), SPR, PBS
T4 sequence (A0A0H3MDU0 45-313 R134A): T1 sequence (A0A0H3MDU0 45-313 R134A/K140A)

WT RsbU45–313 = WT RsbU45–313 (Chlamydia trachomatis, UniProt A0A0H3MDU0); format: binding; conditions: for SPR dose-dependent binding curves: Figure S3; for binding in initial SPR screening: ligands at 100 μM and 1 mM
RsbU45–313 [7] = molecular target: T3, RsbU45–313; assay: biochemical; format: binding
RsbU45–313 Q137A = molecular target: T5, RsbU45–313 Q137A (Chlamydia trachomatis, UniProt A0A0H3MDU0, Q137A); assay: Surface plasmon resonance, Q137A variant; format: binding; conditions: read-out: KD (estimated, steady state affinity), SPR, PBS
T5 sequence (A0A0H3MDU0 45-313 Q137A): T1 sequence (A0A0H3MDU0 45-313 R134A/K140A)

[8] = 5 mM and 10 mM ligand, 10 μM RsbU45–313

SMILES: CO[C@H](C/C=C\C=C\CC/C=C/C[C@H](C)/C=C/C(=C\C(=O)O)CC(=O)O)/C(C)=C\C=C(/C)C(=O)O [BKA, bongkrekic acid]
- inhibition of ATP translocases (ATP translocases): inhibit ATP translocases
- progeny production (IFUs) [1]: decrease in IFUs produced
- growth of wild-type Chlamydia (secY vs rpp30 genome copies) [2]: decrease in the growth of wild-type Chlamydia
- levels of RsbU* Chlamydia or their dispersion within the host cell (RsbU* mutant): appeared to have no effect
- morphology by confocal microscopy ([3]; 24 and 72 hours): No obvious morphological abnormalities

SMILES: CCCCCCCc1cc(O)c2ccccc2[n+]1[O-] [HQNO, 2-heptyl-4-hydrosyquinoline N-oxide]
- growth of RsbU* mutant (secY vs rpp30 genome copies) [4]: does not have an additive effect on the growth defect
- progeny production (IFUs) [1]: decrease in the number of IFUs produced compared to the initial infection
- inhibition of sodium-dependent NADH dehydrogenase [5]: selectively inhibit
- growth of wild-type Chlamydia (secY vs rpp30 genome copies) [2]: not statistically different from the RsbU* mutant growth at any time point; also recorded: marked reduction in growth
- levels of RsbU* Chlamydia or their dispersion within the host cell (RsbU* mutant): appeared to have no effect
- inclusion morphology by confocal microscopy ([3]; 24 hours post-infection): formed smaller inclusions and appear to contain fewer EBs
- inclusion morphology by confocal microscopy ([3]; 72 hours post-infection): inclusions that were grossly under-full

SMILES: O=C(O)CCC(=O)C(=O)O [alpha-ketoglutarate]
- Kd (RsbU45–313 K140A/R134A): 558 µM
- Kd (RsbU45–313 K140A): 597 µM
- DSF temperature shift (RsbU45–313 [6]; [8]): Significant stabilizing temperature shifts
- Kd (RsbU45–313 R134A): 526 µM
- SPR dose-dependent binding curves (WT RsbU45–313): show dose-dependent binding
- binding in initial SPR screening (WT RsbU45–313): binding was only observed
- Kd (WT RsbU45–313; read-out: KD (estimated, steady state affinity), SPR, WT RsbU45–313, PBS): 419 µM
- Kd (RsbU45–313 [7]; read-out: KD (ITC), single trial, 30 μM protein, PBS, data not shown): 25.8 µM
- Kd (RsbU45–313 Q137A): 548 µM

SMILES: O=C(O)CC(O)C(=O)O (stereo not shown) [malate]
- DSF temperature shift (RsbU45–313 [6]; [8]): Significant stabilizing temperature shifts
- SPR dose-dependent binding curves (WT RsbU45–313): show dose-dependent binding
- binding in initial SPR screening (WT RsbU45–313): binding was only observed
- Kd (RsbU45–313 [7]): 22 µM

SMILES: O=C(O)CC(=O)O [malonate]
- SPR dose-dependent binding curves (WT RsbU45–313): do not appear to be binding

SMILES: O=C(O)CC(=O)C(=O)O [oxaloacetate]
- DSF temperature shift (RsbU45–313 [6]; highest ligand concentration tested, only in one of two biological replicates): significant positive temperature shift
- SPR dose-dependent binding curves (WT RsbU45–313): show dose-dependent binding
- binding in initial SPR screening (WT RsbU45–313): binding was only observed
- Kd (RsbU45–313 [7]): 55.5 µM

SMILES: O=C(O)CCC(=O)O [succinate]
- SPR dose-dependent binding curves (WT RsbU45–313): do not appear to be binding
